One assay concerns U-251. Briefly: Cytotoxicity against human U251 cells after 72 hrs by XTT assay. Type of assay: functional, cell-based. Conditions: U-251, 72 h. The essentials:
(§1)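 HCT-116 and U-251 cells grown in high-glucose DMEM with 4 mM L-glutamine, 10% FBS, and 1% penicillin/streptomycin at 37 °C in 5% CO2. 5000 cells/well were attached overnight, then treated 72 h (final DMSO 0.5%; vinblastine 0.01 μM as positive control). XTT was measured photometrically 1.5 h after addition. IC50 by four-parameter logistic fit; mean ± SEM of six independent experiments.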

For another assay, the system named is HCT-116. The experiment in a line: Cytotoxicity against human HCT116 cells after 72 hrs by XTT assay. Type of assay: functional, cell-based. Particulars: HCT-116, 72 h. The essentials: as §1
The subject of a further assay is CCRF-CEM. The experiment in a line: Cytotoxicity against human CCRF-CEM cells after 72 hrs by XTT assay. It is filed as functional, cell-based. In short, it runs like this: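 CCRF-CEM leukemia cells in RPMI 1640 with 2 mM L-glutamine, 10% FBS, and penicillin/streptomycin at 37 °C in 5% CO2. 10 000 cells/well were exposed 72 h to a concentration series (final DMSO 0.5%, vehicle control; vinblastine 0.01 μM as positive control). XTT was read photometrically after 4 h. Four-parameter logistic IC50; mean ± SEM, n = 6 independent experiments.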

A further assay deals with MDA-MB-231. The experiment in a line: Cytotoxicity against human MDA-MB-231 cells after 72 hrs by XTT assay. Particulars: MDA-MB-231, 72 h. It is filed as functional, cell-based. In short, it runs like this:
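MDA-MB-231 breast cancer cells kept in RPMI 1640 with 2 mM L-glutamine, 10% FBS, and penicillin/streptomycin at 37 °C in 5% CO2. 5000 cells/well were grown overnight, then exposed 72 h to compounds (final DMSO 0.5%, vehicle control; vinblastine 0.01 μM as positive control). Photometric XTT readout after 1.5 h. Four-parameter logistic IC50; six independent experiments, mean ± SEM.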

Another assay concerns HEK293. Briefly: Cytotoxicity against HEK293 cells after 72 hrs by XTT assay. Particulars: Homo sapiens, HEK293, 72 h. It is filed as cell-based. In short, it runs like this: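 HEK-293 cells in DMEM:Ham's F12 (1:1) with 2 mM L-glutamine, 10% FBS, and 1% penicillin/streptomycin at 37 °C in 5% CO2. 10 000 cells/well were treated 72 h with compounds from DMSO stocks (final DMSO 0.5%; vehicle controls). XTT plus electron coupling reagent was added and read photometrically. IC50 from a four-parameter logistic fit; mean ± SEM of six independent experiments.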

The structures appear in SMILES notation.

The values that follow come from ChEMBL document CHEMBL4196138, “Antiproliferative Carvotacetones from Sphaeranthus africanus” (J Nat Prod, 2018).

Regarding `C/C=C(/C)C(=O)O[C@@H]1C(=O)C(CO)=C[C@@H](OC(=O)/C(C)=C/C)[C@H]1C(C)C`, the IC50 with U-251 came out at 2100 nM; in the assay with HCT-116, 2500 nM; with CCRF-CEM, 1300 nM; in the assay on MDA-MB-231, 2000 nM; in the assay with HEK293 it was 3000 nM.
With `C/C=C(/C)C(=O)O[C@@H]1C=C(CO)C(=O)[C@@H](O)[C@@H]1C(C)C`, the 50% inhibitory concentration (IC50) with U-251 came to 4300 nM; with HCT-116, 9500 nM; with CCRF-CEM, 1500 nM; in the assay with MDA-MB-231, 6500 nM; in the assay on HEK293, 5500 nM.
Take `C/C=C(/C)C(=O)O[C@@H]1C(=O)C(CO)=C[C@@H](OC(=O)/C(C)=C\C)[C@H]1C(C)C`: the concentration for half-maximal inhibition (IC50) in the assay with U-251 is 3000 nM; with HCT-116 it was 3900 nM; in the assay on CCRF-CEM, 800 nM; with MDA-MB-231, 1800 nM; in the assay with HEK293, 2500 nM.
For the compound `C/C=C(/C)C(=O)O[C@@H]1C=C(CO)C(=O)[C@@H](OC(=O)[C@](C)(O)[C@@H](C)Cl)[C@@H]1C(C)C`, the IC50 in the assay on U-251 stood at 2100 nM; in the assay on HCT-116, 2900 nM; in the assay with CCRF-CEM it was 600 nM; with MDA-MB-231 it was 1500 nM; with HEK293, 2800 nM.
The like results for `C/C=C(/C)C(=O)O[C@@H]1C=C(CO)C(=O)[C@@H](OC(=O)[C@]2(C)O[C@@H]2C)[C@@H]1C(C)C` were, in that order, 2900 nM, 2600 nM, 1200 nM, 2000 nM and 3000 nM.
Take `CC[C@]1(O)C[C@@H]2CN(CCc3c([nH]c4ccccc34)[C@@](C(=O)OC)(c3cc4c(cc3OC)N(C)[C@H]3[C@@](O)(C(=O)OC)[C@H](OC(C)=O)[C@]5(CC)C=CCN6CC[C@]43[C@@H]65)C2)C1` [VINBLASTINE]: the IC50 in the assay with HCT-116 is 8.7 nM; in the assay on HEK293, 27 nM.
